Key:
[1] = system: primary rat cortical neurons; assay: 3-NP-induced cellular ROS, CellROX fluorescence; type: cell-based; conditions: for ROS level compared with 3-NP-vehicle-treated group: 0.5 mM for 24 h prior to 2.5 mM 3-NP, LiCl p < 0.001, SB p < 0.01, LiBen p < 0.0001
Outline: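 Primary cortical cultures came from E18 Sprague-Dawley rat cortex and were used at DIV 7–9 (neuron-enriched). Cultures were pretreated with test compound (0, 0.5, 1 or 3 mM) for 24 h, then exposed to 2.5 mM 3-NP for another 24 h. CellROX Green reagent was added, cells were washed with PBS, and ROS were quantified as fluorescence (Ex 485/Em 520 nm), with confocal imaging.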

[2] = system: primary rat cortical neurons; assay: 3-NP-induced neurotoxicity, cell survival by counting Hoechst-stained nuclei; type: cell-based; conditions: for Cell Survival (%): 0.5 mM for 24 h prior to 2.5 mM 3-NP for 24 h, Hoechst, % of control; for viability of cultured cortical neurons exposed to 3-NP: then 2.5 mM 3-NP 24 h
Outline: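 E18 Sprague-Dawley rat cortical neurons (DIV 7–9) were pretreated with test compound for 24 h, then given 2.5 mM 3-NP for 24 h. Cells were fixed in 4% paraformaldehyde and stained with Hoechst 33342 (1:1000 in PBS, 5–15 min). Nuclei with normal morphology were counted. Survival (%) = mean surviving cells ÷ concurrent control × 100%.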

[3] = system: rat primary cortical neurons; assay: Mitochondrial respiration, Seahorse XF Cell Mito Stress Test; type: cell-based; conditions: 3 mM
Outline: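 Rat primary cortical neurons on XF96 plates were pretreated with test compound (3 mM) for 24 h. They were then moved to XF assay medium for 1 h at 37 °C without CO2. Oxygen consumption rate was recorded on an XF96 analyser with serial oligomycin, FCCP and rotenone/antimycin A injections. Basal respiration, ATP production, proton leak and spare capacity were derived; mean ± SD, N=3.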

APP/PS1 mice [4] = assay: Prepulse inhibition, sensorimotor gating; type: in vivo, mouse
Outline: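 In APP/PS1 mice and WT littermates, test compound in 0.9% saline was given i.p. once daily from 5 months of age. The dose was 256 mg/kg/day for 5 months, then lowered to 200 mg/kg/day. Saline-vehicle groups served as controls. Behavioural testing took place at 5 (pre-dose), 7, 10 and 13 months of age.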

[5] = Pharmacokinetics of lithium in rat plasma after single oral dose; type: in vivo; conditions: same molarity
Outline: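 Male Sprague-Dawley rats (240–260 g, n=6/group) were fasted overnight and given a single gavage dose in PBS. Doses were test compound 255.3 mg/kg or sodium benzoate 287.9 mg/kg plus Li2CO3 74.2 mg/kg (equimolar). Jugular blood was drawn from 0 to 24 h into heparinised tubes, and plasma was separated at 2500×g for 15 min at 4 °C. Plasma was digested overnight in 2–5% nitric acid, filtered, and lithium measured by ICP-MS; concentration-time plots were used; mean ± SD.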

APP/PS1 mice [6] = assay: Amyloid plaque number in brain, Congo red staining; type: in vivo, mouse; conditions: APP/PS1 mice at 16 months of age, AD/LiBen vs AD/Veh; p < 0.05
WT mice = assay: Chronic administration safety observations in WT mice; type: in vivo, mouse
Outline: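 Wild-type littermates dosed i.p. once daily from 5 months of age for 8 months with test compound in 0.9% saline (n = 27) or saline vehicle (n = 23). Dose 256 mg/kg/day for 5 months, then 200 mg/kg/day. Barnes maze at 5, 7, 10 and 13 months, scored as probe-trial target-quadrant time over total exploring time. Body weight and survival followed to 16 months.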

[7] = system: rat primary cortical neurons; assay: Neurogenesis, BrdU/NeuN immunostaining after Aβ25-35; type: cell-based; conditions: p < 0.0001
Outline: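 Aβ25-35 was pre-aggregated at 37 °C for 24 h and applied to E18 rat cortical cultures on coverslips for 2 days. Medium was then replaced with BrdU labelling solution plus test compound for 4 days at 37 °C. Cells were fixed in PFA, blocked in 2% BSA, permeabilised with 0.03% Triton X-100 and treated with 2 N HCl. They were stained for BrdU (1:250), NeuN (1:300) and Hoechst. Triple-positive cells were expressed as % of untreated control; mean ± SD, N=3, one-way ANOVA with Student-Newman-Keuls.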

[8] = system: rat primary cortical neuronal culture; assay: Oxygen glucose deprivation; type: cell-based
Outline: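 For OGD, rat cortical cultures were rinsed into glucose- and pyruvate-free Neurobasal-A and held 1 h at 37 °C/5% CO2. They were then kept under 95% N2/5% CO2 (about 1.0% O2) for 4 h. Test compound was present either for the whole 53 h (0–5 mM) or only for 48 h post-OGD (0–3 mM). Viability was measured by MTT as % of the normoxic untreated control.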

[9] = system: rat primary cortical neurons; assay: Aβ25-35-induced cytotoxicity, cell survival with or without MK-801; type: cell-based; conditions: for cell survival rate: 10 μM Aβ25-35 for 2 days, then 1 mM for 4 days; for protective effect against Aβ25-35 in the presence vs absence of MK-801: MK-801 10 μM, SB 1 mM, LiBen 0.5 and 1 mM
[10] = US FDA and JECFA of WHO; cited from earlier work
[11] = 24 h, compared with SB or LiCl treatment

O=C(O)CC[N+](=O)[O-] [3-NP, 3-nitropropionic acid, reference compound]
ROS level (fluorescent intensity) increase compared to control ([1]; 3-NP 2.5 mM, 24 h, p < 0.05): 57.5% | neuronal cell death ([2]; 3-NP 2.5 mM alone): ~50%

O=C([O-])c1ccccc1.[Li+] [LiBen, lithium benzoate]
ATP production [3, 11]: more reduction | proton leak [3, 11]: more reduction | spare respiratory capacity ([3]; 24 h pre-treatment): increasing tendency | basal oxygen consumption rate ([3]; 24 h pre-treatment, did not reach the significant level): reduced more basal oxygen consumption rate than the other treatment groups | improvement of PPI deficit (APP/PS1 mice [4]; APP/PS1 mice at 13 months of age): reached significant level | prepulse inhibition (PPI) (APP/PS1 mice [4]; APP/PS1 mice, i.p. once daily from 5 months of age, tested at 7, 10, 13 months): normal PPI at all time points | AUC of lithium compared with the SB + Li2CO3 mixture group [5]: also higher | Cmax of lithium compared with the SB + Li2CO3 mixture group [5]: significantly higher | decrease in number of plaques in cortex (APP/PS1 mice [6]): 21.8% | decrease in number of plaques in hippocampus (APP/PS1 mice [6]): 27.8% | body weight change during the experimental period (WT mice; WT mice, chronic administration): without significant body weight change | survival (WT mice; WT mice, chronic administration, termination time point of the experiment): at least 16 months | toxicity of chronic use (WT mice; within the tested dose range (256, later 200 mg/kg/day i.p.)): did not display any toxicity | neurogenesis (BrdU+/NeuN+ cells) vs corresponding control ([7]; Aβ25-35 exposure, then 0.5 mM for 4 days): significantly improve neurogenesis | neurogenesis (BrdU+/NeuN+ cells) vs corresponding control ([7]; No Aβ25-35 exposure, 0.5 mM for 4 days): significantly improve neurogenesis | ROS level compared with 3-NP-vehicle-treated group [1]: much more significant | OGD-induced cell death / cell viability ([8]; 3 mM LiBen present for 53 hrs of the whole culture period): significantly recovered and comparable to the normoxia group | cell survival in normoxia group ([8]; 5 mM LiBen, 53 hrs): also reduced | neuroprotective property under OGD ([8]; 5 mM LiBen, 53 hrs): vanished | OGD-induced cell death ([8]; LiBen 0.3 to 3 mM added for 48 hrs post-OGD, vs 0 mM group): significantly alleviates OGD-induced cell death | Cell Survival (%) [2]: 79.0% | viability of cultured cortical neurons exposed to 3-NP ([2]; LiBen 1 mM 24 h, p < 0.005 vs 3-NP alone): significantly increase | viability of cultured cortical neurons exposed to 3-NP ([2]; LiBen 3 mM 24 h, p < 0.001 vs 3-NP alone): significantly increase | viability of cultured cortical neurons in the absence of 3-NP ([2]; LiBen 1 or 3 mM, no 3-NP): the difference was not revealed | cell survival rate [9]: 85.1% | protective effect against Aβ25-35 in the presence vs absence of MK-801 [9]: no differences were observed

[Cl-].[Li+] [LiCl, lithium chloride, reference compound]
spare respiratory capacity ([3]; 24 h pre-treatment): less effective than LiBen | ROS level compared with 3-NP-vehicle-treated group [1]: significant decreases | Cell Survival (%) [2]: 61.5% | cell survival rate [9]: 74.0%

O=C([O-])c1ccccc1.[Na+] [SB, Sodium benzoate]
acceptable daily intake level [10]: 5 mg/kg body weight | spare respiratory capacity ([3]; 24 h pre-treatment): less effective than LiBen | ROS level compared with 3-NP-vehicle-treated group [1]: significant decreases | Cell Survival (%) [2]: 67.1% | cell survival rate [9]: 70.7% | protective effect against Aβ25-35 in the presence vs absence of MK-801 [9]: blocked by MK-801

Source: paper PMC9535606 (Journal of Alzheimer's Disease Reports, 2022)
